According to ChEMBL document CHEMBL2216753, “Novel 1,4-benzoxazine and 1,4-benzodioxine inhibitors of angiogenesis” (Eur J Med Chem, 2012):
pIC50, pKi: −log10 of the molar value. Active and inactive are the calls of the source. The calls are words filed in the database; no cut-off is given here.

Experiments:
[1] = Cytotoxicity against human HMEC1 cells at 100 uM after 3 days by coulter counter method; format: cell-based; settings: hmec-1, 72 h
Outline: (§1)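 Cells seeded at 10,000 cells per cm2; after 16 h, fresh medium with test compound added. Cells trypsinized and counted with a Coulter counter on day 4 (BAEC, HeLa, MCF-7) or day 7 (HMEC-1). Cytotoxicity (cell death) was judged after 3 days in culture. HMEC-1 grown in EGM-2 with supplements and growth factors.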

[2] = Cytotoxicity against bovine BAEC cells at 100 uM after 3 days by coulter counter method; format: cell-based, Bos taurus; settings: cattle, 72 h; outline: as §1
HeLa [3] = assay: Cytotoxicity against human HeLa cells at 100 uM after 3 days by coulter counter method; format: cell-based; settings: 72 h; outline: as §1
MCF7 [4] = assay: Cytotoxicity against human MCF7 cells at 100 uM after 3 days by coulter counter method; format: cell-based; settings: mcf7, 72 h; outline: as §1
Gallus gallus = organism: Gallus gallus; assay: Antiangiogenic activity in chicken embryo chorioallantoic membrane model at 250 nmol/disc after 3 days; format: functional, tissue-based
Prothrombin = Prothrombin (Homo sapiens, UniProt P00734); assay: Inhibition of thrombin
[5] = Antiproliferative activity against human HMEC1 cells after 7 days by coulter counter method; format: functional, cell-based; settings: HMEC-1, 168 h
HeLa [6] = assay: Antiproliferative activity against human HeLa cells after 4 days by coulter counter method; format: functional, cell-based; settings: 96 h
[7] = Antiproliferative activity against bovine BAEC cells after 4 days by coulter counter method; format: functional, cell-based; settings: Bos taurus, 96 h
MCF7 [8] = assay: Antiproliferative activity against human MCF7 cells after 4 days by coulter counter method; format: functional, cell-based; settings: MCF7, 96 h
MAEC [9] = assay: Antimigratory activity against mouse MAEC cell migration after 5 hrs by wound closure assay; format: functional, cell-based
Outline: (§2)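 Confluent MAEC monolayers wounded with a 1.0-mm wide micropipette tip, then incubated in fresh medium with test compound. Wounds photographed after 5 h and width calculated from digital images. Mean ± SD of 2–4 independent experiments; Student t test, p < 0.05 significant.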

[10] = (§3) Antimigratory activity against mouse MAEC cell migration at 30 uM after 5 hrs by wound closure assay; format: functional; outline: as §2
[11] = Antimigratory activity against mouse MAEC cell migration at 10 uM after 5 hrs by wound closure assay; format: functional; outline: as §2
HMEC-1 [12] = assay: Antiangiogenic activity in human HMEC1 cells assessed as inhibition of tube formation at 10 uM after 4 to 6 hrs by matrigel assay; format: functional, cell-based
Outline: (§4)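 HMEC-1 (60,000 cells) seeded on matrigel (10 mg/mL) after 30 min gelling at 37 °C, in DMEM containing test compound; after 4–6 h cells photographed and tubes scored 0 (none) to 3 (maximal, like untreated control). Mean ± SD of 2–4 independent experiments; Student t test, p < 0.05 significant.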

HMEC-1 [13] = assay: Antiangiogenic activity in human HMEC1 cells assessed as inhibition of tube formation after 4 to 6 hrs by matrigel assay; format: functional, cell-based; outline: as §4
HMEC-1 [14] = assay: Antiangiogenic activity in human HMEC1 cells assessed as inhibition of tube formation at 100 uM after 4 to 6 hrs by matrigel assay; format: functional, cell-based; outline: as §4
HMEC-1 [15] = assay: Antiangiogenic activity in human HMEC1 cells assessed as inhibition of tube formation at 30 uM after 4 to 6 hrs by matrigel assay; format: functional, cell-based; outline: as §4
[16] = molecular target: Vascular endothelial growth factor receptor 2 (Homo sapiens, UniProt P35968); assay: Inhibition of human recombinant VEGFR2 expressed in Sf9 insect cells assessed as inhibition of poly(Glu,Tyr) 4:1 substrate phosphorylation by radiometric assay
Chain of Vascular endothelial growth factor receptor 2 (P35968 whole entry, the tested form may be a part): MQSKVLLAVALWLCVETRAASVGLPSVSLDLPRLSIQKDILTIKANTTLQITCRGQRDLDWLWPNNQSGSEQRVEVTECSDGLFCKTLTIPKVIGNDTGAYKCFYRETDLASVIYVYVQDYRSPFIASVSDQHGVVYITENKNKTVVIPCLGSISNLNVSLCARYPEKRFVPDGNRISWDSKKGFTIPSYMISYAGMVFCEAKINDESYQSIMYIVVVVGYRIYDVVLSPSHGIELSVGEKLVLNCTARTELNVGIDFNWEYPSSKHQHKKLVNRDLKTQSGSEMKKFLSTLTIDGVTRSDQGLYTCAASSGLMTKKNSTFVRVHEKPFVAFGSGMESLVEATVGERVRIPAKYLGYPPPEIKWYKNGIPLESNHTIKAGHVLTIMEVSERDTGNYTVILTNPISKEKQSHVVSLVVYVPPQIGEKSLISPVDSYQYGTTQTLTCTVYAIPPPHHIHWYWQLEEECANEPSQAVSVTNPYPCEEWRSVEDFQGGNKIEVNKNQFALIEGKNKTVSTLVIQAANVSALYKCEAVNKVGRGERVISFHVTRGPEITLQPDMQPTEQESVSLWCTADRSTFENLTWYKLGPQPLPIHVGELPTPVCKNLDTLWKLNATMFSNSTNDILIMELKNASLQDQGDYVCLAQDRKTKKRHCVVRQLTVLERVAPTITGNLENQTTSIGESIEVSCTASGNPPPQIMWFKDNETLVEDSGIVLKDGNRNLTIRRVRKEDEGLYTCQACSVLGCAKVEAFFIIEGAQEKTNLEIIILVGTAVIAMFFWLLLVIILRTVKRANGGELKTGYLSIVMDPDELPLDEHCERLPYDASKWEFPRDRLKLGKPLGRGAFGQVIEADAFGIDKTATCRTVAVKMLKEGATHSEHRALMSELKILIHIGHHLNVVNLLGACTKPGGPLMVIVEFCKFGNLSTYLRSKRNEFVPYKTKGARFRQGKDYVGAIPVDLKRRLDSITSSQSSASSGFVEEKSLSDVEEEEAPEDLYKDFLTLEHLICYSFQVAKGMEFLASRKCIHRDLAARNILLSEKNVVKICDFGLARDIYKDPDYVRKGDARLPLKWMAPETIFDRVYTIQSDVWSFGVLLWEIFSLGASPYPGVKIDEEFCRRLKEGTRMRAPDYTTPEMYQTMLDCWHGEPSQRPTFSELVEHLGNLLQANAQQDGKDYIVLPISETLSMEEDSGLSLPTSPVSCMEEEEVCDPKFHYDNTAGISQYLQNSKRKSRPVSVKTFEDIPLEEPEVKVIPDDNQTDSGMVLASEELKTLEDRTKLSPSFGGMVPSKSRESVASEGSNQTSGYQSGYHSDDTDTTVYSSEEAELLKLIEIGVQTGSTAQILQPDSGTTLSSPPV
Outline: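 Human recombinant GST-fusion VEGFR2 kinase, expressed in Sf9 cells and purified on GSH-agarose, with poly(Glu,Tyr) 4:1 as substrate; phosphorylation read radiometrically. Racemic trifluoroacetate salts tested at 10 concentrations (1 × 10−4 M to 3 × 10−9 M) to give IC50, run in singlicate by a contract lab.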

[17] = Cytotoxicity against human HMEC1 cells at 30 uM after 3 days by coulter counter method; format: cell-based; settings: hmec-1, 72 h; outline: as §1
[18] = Cytotoxicity against bovine BAEC cells at 30 uM after 3 days by coulter counter method; format: cell-based, Bos taurus; settings: cattle, 72 h; outline: as §1
HeLa [19] = assay: Cytotoxicity against human HeLa cells at 30 uM after 3 days by coulter counter method; format: cell-based; settings: 72 h; outline: as §1
MCF7 [20] = assay: Cytotoxicity against human MCF7 cells at 30 uM after 3 days by coulter counter method; format: cell-based; settings: mcf7, 72 h; outline: as §1
MAEC [21] = assay: as §3; format: functional; outline: as §2
[22] = Antimigratory activity against mouse MAEC cell migration at 3 uM after 5 hrs by wound closure assay; format: functional; outline: as §2

Row | Compound | Activity [1] | Activity [2] | Activity (HeLa [3]) | Activity (MCF7 [4]) | inhibition (Gallus gallus) | pIC50 [5] | pIC50 (HeLa [6]) | pIC50 [7] | pIC50 (MCF7 [8]) | inhibition (MAEC [9]) | inhibition at 10 µM [11] [%] | inhibition (HMEC-1 [12]) | inhibition (HMEC-1 [15]) | Activity [17] | Activity [18] | Activity (HeLa [19]) | Activity (MCF7 [20]) | inhibition (MAEC [21]) | further results
1 | CCOC(=O)C(=O)N(Cc1ccccc1)c1ccc2c(c1)OC[C@H](COc1ccc(C(=N)N)cc1)O2 | Non-toxic | Non-toxic | Non-toxic | Non-toxic | Active | 4.62 | 4.72 | 4.92 | 5.02 | – | – | – | – | – | – | – | – | – | pKi (Prothrombin): 7.74
2 | CCOC(=O)C(=O)N(Cc1ccccc1)c1ccc2c(c1)OC(C)(CO)CN2C (stereo not drawn) | Toxic | Toxic | Toxic | Toxic | – | < 4.00 | < 4.00 | < 4.00 | < 4.00 | Dose-dependent effect | > 40 | inactive | Active | – | – | – | – | – | inhibition at 30 µM [10]: > 80%; inhibition (HMEC-1 [13]): Active; inhibition (HMEC-1 [14]): Active
3 | CN1CC(C)(COc2ccc(C(=N)N)cc2)Oc2ccc(N(CC(=O)O)Cc3cc(F)cc(F)c3)cc21 (racemic) [listing 1 of 2 here] | – | – | – | – | – | – | – | – | – | – | – | – | – | – | – | – | – | – | pIC50 [16]: 4.65
4 | CCOC(=O)C(=O)N(Cc1cccc(F)c1)c1ccc2c(c1)N(C)CC(C)(COc1ccc(C(=N)N)cc1)O2 (racemic) | – | – | – | – | – | – | – | – | – | – | – | – | – | – | – | – | – | – | pIC50 [16]: 4.10
5 | CCOC(=O)CN(Cc1cc(F)cc(F)c1)c1ccc2c(c1)OC(C)(COc1ccc(C(=N)N)cc1)CN2C (stereo not drawn) | Toxic | Toxic | Toxic | Toxic | Active | 5.74 | 5.31 | 5.39 | 5.46 | Dose-dependent effect | 50 | inactive | Active | Toxic | Toxic | Toxic | Toxic | Active | –
6 | CCOC(=O)CN(Cc1ccc(F)cc1)c1ccc2c(c1)OC(C)(COc1ccc(C(=N)N)cc1)CN2C (stereo not drawn) | Toxic | Toxic | Toxic | Toxic | Active | 5.54 | 5.40 | 5.54 | 5.28 | Dose-dependent effect | 78 | inactive | Active | Toxic | Toxic | Toxic | Toxic | – | inhibition at 30 µM [10]: 95%; inhibition at 3 µM [22]: 41%
7 | CCOC(=O)C(=O)N(Cc1cccc(F)c1)c1ccc2c(c1)N(C)CC(C)(COc1ccc(C(=N)N)cc1)O2 (stereo not drawn) | Toxic | Toxic | Toxic | Toxic | – | 5.11 | 4.70 | 4.74 | 5.19 | – | 50 | – | – | Non-toxic | Non-toxic | Non-toxic | Non-toxic | – | inhibition at 3 µM [22]: > 40%
8 | CCOC(=O)CN(Cc1cccc(F)c1)c1ccc2c(c1)OC(C)(COc1ccc(C(=N)N)cc1)CN2C (stereo not drawn) | Toxic | Toxic | Toxic | Toxic | Active | 5.59 | 5.35 | 5.39 | 5.41 | Dose-dependent effect | 50 | inactive | Active | Toxic | Toxic | Toxic | Toxic | Active | –
9 | CCOC(=O)CN(Cc1ccc(F)cc1)c1ccc2c(c1)N(C)CC(C)(COc1ccc(C(=N)N)cc1)O2 (stereo not drawn) | Toxic | Toxic | Toxic | Toxic | Active | 5.22 | 5.32 | 5.42 | 5.39 | Dose-dependent effect | 50 | inactive | Active | Toxic | Toxic | Toxic | Toxic | Active | –
10 | CCOC(=O)C(=O)N(Cc1cc(F)cc(F)c1)c1ccc2c(c1)OC(C)(COc1ccc(C(=N)N)cc1)CN2C (stereo not drawn) | Toxic | Toxic | Toxic | Toxic | Active | 5.17 | 5.18 | 5.34 | 5.54 | Dose-dependent effect | 50 | – | – | Non-toxic | Non-toxic | Non-toxic | Non-toxic | Active | inhibition at 3 µM [22]: > 40%; inhibition (HMEC-1 [13]): Dose-dependent effect
11 | CCOC(=O)CN(Cc1ccc(F)c(F)c1)c1ccc2c(c1)OC(C)(COc1ccc(C(=N)N)cc1)CN2C (stereo not drawn) | Toxic | Toxic | Toxic | Toxic | Active | 5.60 | 5.39 | 5.40 | 5.40 | Dose-dependent effect | 50 | inactive | Active | Toxic | Toxic | Toxic | Toxic | Active | –
12 | CCOC(=O)CN(Cc1cccc(F)c1)c1ccc2c(c1)N(C)CC(C)(COc1ccc(C(=N)N)cc1)O2 (stereo not drawn) | Toxic | Toxic | Toxic | Toxic | Active | 5.22 | 5.34 | 5.41 | 5.38 | Dose-dependent effect | 50 | inactive | Active | Toxic | Toxic | Toxic | Toxic | Active | inhibition at 3 µM [22]: > 40%
13 | CCOC(=O)C(=O)N(Cc1cc(F)cc(F)c1)c1ccc2c(c1)OC(C)(CO)CN2C (stereo not drawn) | Toxic | Toxic | Toxic | Toxic | – | 4.05 | 4.36 | 4.22 | 4.35 | Dose-dependent effect | > 40 | inactive | Active | – | – | – | – | – | inhibition at 30 µM [10]: > 80%; inhibition (HMEC-1 [13]): Active; inhibition (HMEC-1 [14]): Active
14 | CCOC(=O)CN(Cc1ccc(F)c(F)c1)c1ccc2c(c1)N(C)CC(C)(COc1ccc(C(=N)N)cc1)O2 (stereo not drawn) | Toxic | Toxic | Toxic | Toxic | Active | 5.38 | 5.32 | 5.39 | 5.41 | Dose-dependent effect | 50 | inactive | Active | Toxic | Toxic | Toxic | Toxic | Active | –
15 | CN1CC(C)(COc2ccc(C(=N)N)cc2)Oc2ccc(N(CC(=O)O)Cc3cc(F)cc(F)c3)cc21 (racemic) [listing 2 of 2 here] | – | – | – | – | – | – | – | – | – | – | – | – | – | – | – | – | – | – | inhibition [16]: Dose-dependent effect
